The source of these data is ChEMBL document CHEMBL1148730, “Design of noncompetitive interleukin-8 inhibitors acting on CXCR1 and CXCR2” (J Med Chem, 2007).

Type in all cases: functional
Experiment [1] is described as follows: Inhibition of CXCL8-induced cell migration in human PMN cells at 0.01 uM by chemotaxis assay. Put shortly:
(§1)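 Human PMNs from normal-donor buffy coats (dextran sedimentation, hypotonic lysis; 95% purity, >95% viability). Cells at 1.5-3 × 10⁶/mL preincubated 15 min at 37 °C with vehicle or compound, then seeded in triplicate in the upper well of a 48-well micro-chemotaxis chamber. Lower well held CXCL8 1 nM or CXCL1 10 nM. Chamber ran 45 min at 37 °C in 5% CO₂; filters were fixed and stained, and five 100× fields per well were counted.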

Experiment [2] is described as follows: Inhibition of CXCL1-induced cell migration in human PMN cells at 0.01 uM by chemotaxis assay. The method in brief:
as §1

Experiment [3] in a line: Inhibition of CXCL8-induced cell migration in human PMN cells at 1 nM chemotaxis assay. Put shortly:
as §1

Experiment [4] can be described thus: Inhibition of CXCL1-induced cell migration human PMN cells at 0.1 uM chemotaxis assay. Put shortly: as §1

The inhibition is the relative decrease from the control value, in per cent. Turning to `CCC(=O)Oc1ccc(C(C)C(=O)O)cc1` (stereo unspecified), the inhibition at 0.01 µM in experiment [1] was -6%. The same measure, in the same setting: as for `CC(C(=O)O)c1ccc(NS(=O)(=O)C(F)(F)F)cc1` (stereo unspecified), the figure is 10%; as for `CC(C(=O)O)c1ccc(NC(=O)c2ccccc2)cc1` (stereo unspecified), 8%. As for `CC(Cc1cccc(C(C)C(=O)O)c1)c1ccccc1` (stereo unspecified), the inhibition at 0.01 µM in experiment [1] worked out at 0%. As to `C[C@@H](C(=O)NS(C)(=O)=O)c1ccc(OS(=O)(=O)C(F)(F)F)cc1` [LADARIXIN], the inhibition at 0.01 µM in experiment [1] worked out at 60%; in experiment [2] it was 61%. For `C[C@@H](C(N)=O)c1ccc(OS(=O)(=O)C(F)(F)F)cc1`, in that order: 60% and 58%.

With `CC(C(=O)O)c1ccc(NS(=O)(=O)C(C)C)cc1` (stereo unspecified), the inhibition at 0.01 µM in experiment [1] is 44%. Take `CC(C(=O)O)c1ccc(Cc2ccccc2)cc1` (stereo unspecified): the results for the inhibition at 0.01 µM in experiment [1] and in experiment [2] were 1% and 35%, respectively.

Consider `CCC(O)c1cccc(C(C)C(=O)O)c1` (stereo unspecified), for which the inhibition at 0.01 µM in experiment [1] was found to be 57%; in experiment [2], 40%.

As for `C/C=C/c1cccc(C(C)C(=O)O)c1` (stereo unspecified), the inhibition at 0.01 µM in experiment [1] was -1%. With `C[C@@H](C(=O)NS(=O)(=O)c1ccccc1)c1ccc(OS(=O)(=O)C(F)(F)F)cc1`, the inhibition at 0.01 µM in experiment [1] was 43%; in experiment [2] it was 8%. Take `CC(C)Cc1cccc(C(C)C(=O)O)c1` (stereo unspecified): in experiment [1], the inhibition at 0.01 µM was -10%. Consider `CC(C(=O)O)c1cccc(C(=O)C2CCCC2)c1` (stereo unspecified), for which the inhibition at 0.01 µM in experiment [1] was -5%; in experiment [2] it was 2%.

On to `C[C@@H](C(=O)NC1CCCC1)c1ccc(OS(=O)(=O)C(F)(F)F)cc1`, for which, in experiment [1], the inhibition at 0.01 µM is 0%. As to `C[C@@H](C(=O)N(C)O)c1ccc(OS(=O)(=O)C(F)(F)F)cc1`, the inhibition at 0.01 µM in experiment [1] was determined as 48%; in experiment [2], 47%. For `CC(C(=O)O)c1cccc(C(=O)C2CCCCC2)c1` (stereo unspecified), in that order: 5% and 4%. As to `CC(C)c1ccc(C(C)C(=O)O)cc1` (stereo unspecified), in experiment [1], the inhibition at 0.01 µM is 15%.

Take `CC(C(=O)O)c1cccc(C(C)c2ccccc2)c1` (stereo unspecified): the inhibition at 0.01 µM in experiment [1] stood at 55%; in experiment [2], 45%. `CC(C(=O)O)c1ccc(-c2cccs2)cc1` (stereo unspecified): the inhibition at 0.01 µM in experiment [1] was found to be 11%. Still for that read-out and setting: as for `C[C@@H](C(=O)Nc1ccccc1)c1ccc(OS(=O)(=O)C(F)(F)F)cc1`, the figure is 10%; as for `C[C@@H](C(=O)NCC1CC1)c1ccc(OS(=O)(=O)C(F)(F)F)cc1`, 12%. As for `CCC(CC)c1cccc(C(C)C(=O)O)c1` (stereo unspecified), the inhibition at 0.01 µM is 58% in experiment [1] and 67% in experiment [2]. For `CC(C)c1cccc(C(C)C(=O)O)c1` (stereo unspecified), in that order: 62% and 55%. With `CCCCc1cccc(C(C)C(=O)O)c1` (stereo unspecified), in experiment [1], the inhibition at 0.01 µM turned out to be 3%. Take `C[C@@H](C(=O)Nc1ccccn1)c1ccc(OS(=O)(=O)C(F)(F)F)cc1`: the inhibition at 0.01 µM was 48% in experiment [1] and 50% in experiment [2].

Regarding `CC(C(=O)O)c1ccc(NS(=O)(=O)c2ccccc2Cl)cc1` (stereo unspecified), the inhibition at 0.01 µM in experiment [1] is -2%; in experiment [2], 66%.

Turning to `CC(C(=O)O)c1cccc(C(=O)c2ccco2)c1` (stereo unspecified), the inhibition at 0.01 µM in experiment [1] is -3%. With `CC(C(=O)O)c1cccc(C(=O)c2ncco2)c1` (stereo unspecified), the inhibition at 0.01 µM in experiment [1] worked out at 26%. Turning to `CC(C(=O)O)c1ccc(OS(=O)(=O)c2ccccc2)cc1` (stereo unspecified), the inhibition at 0.01 µM in experiment [1] worked out at 55%; in experiment [2] it was 54%.

As to `CC(C(=O)O)c1cccc(C(=O)c2nccs2)c1` (stereo unspecified), the inhibition at 0.01 µM in experiment [1] came to 63%; in experiment [2], 48%. As for `CC(C)C(=O)c1cccc(C(C)C(=O)O)c1` (stereo unspecified), the inhibition at 0.01 µM in experiment [1] came out at 20%. Still for that read-out and setting: as for `C[C@@H](C(=O)NS(=O)(=O)c1cccnc1)c1ccc(OS(=O)(=O)C(F)(F)F)cc1`, the figure is 11%. A word on the Inhibition: it is the drop in the measured response relative to a control, in per cent. Turning to `CC(C)NC(=O)[C@H](C)c1ccc(OS(=O)(=O)C(F)(F)F)cc1`, the inhibition at 0.01 µM in experiment [2] was determined as 72%. The same molecule came in with an Inhibition in experiment [3] of 50%. With `C[C@@H](C(=O)NO)c1ccc(OS(=O)(=O)C(F)(F)F)cc1`, the inhibition at 0.01 µM in experiment [1] was 48%; in experiment [2], 50%.

For `CC(C)ONC(=O)[C@H](C)c1ccc(OS(=O)(=O)C(F)(F)F)cc1`, the inhibition at 0.01 µM in experiment [1] stood at 50%; in experiment [2] it was 40%. Take `C[C@@H](C(=O)Nc1nccs1)c1ccc(OS(=O)(=O)C(F)(F)F)cc1`: the values for the inhibition at 0.01 µM in experiment [1] and in experiment [2] were 57% and 56%, respectively. Turning to `CCC(=O)c1cccc(C(C)C(=O)O)c1` (stereo unspecified), the inhibition at 0.01 µM in experiment [1] came out at 1%. The same measure, in the same setting: as for `CC(C(=O)O)c1ccc(OC(=O)c2ccccc2)cc1` (stereo unspecified), the figure is 32%. `CC(C(=O)O)c1cccc(C(=O)c2cccs2)c1` (stereo unspecified): the inhibition at 0.01 µM in experiment [1] amounted to 51%; in experiment [2] it was 50%. For `CC(C(=O)O)c1ccc(CC2CCCCC2)cc1` (stereo unspecified), in that order: 2% and 39%. For `C[C@@H](C(=O)NS(=O)(=O)c1ccccc1Cl)c1ccc(OS(=O)(=O)C(F)(F)F)cc1`, the inhibition at 0.01 µM in experiment [1] amounted to 18%. On the same count and under the same terms, as for `CC(C(=O)O)c1ccc(C2CCCCC2)cc1` (stereo unspecified) [HEXAPROFEN], the figure is 10%. `Cc1ccc(S(=O)(=O)Oc2ccc(C(C)C(=O)O)cc2)cc1` (stereo unspecified): the inhibition at 0.01 µM came out at 49% in experiment [1] and 65% in experiment [2]. For `CONC(=O)[C@H](C)c1ccc(OS(=O)(=O)C(F)(F)F)cc1`, in that order: 60% and 40%. Consider `CC(C(=O)O)c1ccc(C(C)(C)C)cc1` (stereo unspecified), for which the inhibition at 0.01 µM in experiment [1] amounted to 6%. On to `CC(C(=O)O)c1ccc(CC2CC2)cc1` (stereo unspecified), for which the inhibition at 0.01 µM is 24% in experiment [1] and 30% in experiment [2]. For the molecule `CC(C)=Cc1ccc(C(C)C(=O)O)cc1` (stereo unspecified), the inhibition at 0.01 µM in experiment [1] was 14%. On to `C[C@@H](C(=O)Nc1cccnc1)c1ccc(OS(=O)(=O)C(F)(F)F)cc1`, for which the inhibition at 0.01 µM in experiment [1] was determined as 5%.

With `CC(=O)c1cccc([C@@H](C)C(=O)O)c1`, the inhibition at 0.01 µM in experiment [1] was 5%. For `C/C=C/c1ccc(C(C)C(=O)O)cc1` (stereo unspecified), the inhibition at 0.01 µM in experiment [1] amounted to 11%. On the same count and under the same terms, as for `C[C@@H](C(=O)NC1CC1)c1ccc(OS(=O)(=O)C(F)(F)F)cc1`, the figure is -11%; as for `C[C@@H](C(=O)Nc1ccncc1)c1ccc(OS(=O)(=O)C(F)(F)F)cc1`, 11%.

For `CC(C(=O)O)c1cccc(C(O)c2ccccc2)c1` (stereo unspecified) [2-{3-[HYDROXY(PHENYL)METHYL]PHENYL}PROPANOIC ACID], the results for the inhibition at 0.01 µM in experiment [1] and in experiment [2] were 31% and 40%, respectively. With `Cc1ccc(S(=O)(=O)Nc2ccc(C(C)C(=O)O)cc2)cc1` (stereo unspecified), the inhibition at 0.01 µM stood at 69% in experiment [1] and 0% in experiment [2]. With `CC(C(=O)O)c1cccc(Cc2ccccc2)c1` (stereo unspecified), the inhibition at 0.01 µM in experiment [1] stood at 10%. On the same count and under the same terms, as for `CC(C(=O)O)c1cccc(Oc2ccccc2)c1` (stereo unspecified) [FENOPROFEN], the figure is -17%. With `C[C@@H](C(=O)O)c1cccc(C(=O)c2ccccc2)c1` [R-KETOPROFEN], the inhibition at 0.01 µM in experiment [1] was determined as 64%; in experiment [2], 61%. For `C[C@@H](C(=O)Nc1ncco1)c1ccc(OS(=O)(=O)C(F)(F)F)cc1`, in that order: 50% and 48%. Turning to `CC(C(=O)O)c1ccc(N2CCCC2=O)cc1` (stereo unspecified), in experiment [1], the inhibition at 0.01 µM amounted to 10%. As for `C[C@@H](C(=O)NS(=O)(=O)C(F)(F)F)c1ccc(OS(=O)(=O)C(F)(F)F)cc1`, the inhibition at 0.01 µM in experiment [1] is -4%.

For the molecule `CC(C(=O)O)c1ccc(NS(C)(=O)=O)cc1` (stereo unspecified), the inhibition at 0.01 µM in experiment [1] was -8%. Turning to `CC(C(=O)O)c1ccc(-c2ccccc2)cc1` (stereo unspecified), in experiment [1], the inhibition at 0.01 µM stood at 0%. For `CC(C(=O)O)c1ccc(CC2CCC2)cc1` (stereo unspecified), the inhibition at 0.01 µM is 55% in experiment [1] and 59% in experiment [2]. In the case of `CC(C(=O)O)c1cccc(C(C)(O)c2ccccc2)c1` (stereo unspecified), the inhibition at 0.01 µM in experiment [1] turned out to be 0%. Turning to `CC(C(=O)O)c1ccc(OS(=O)(=O)C(C)C)cc1` (stereo unspecified), the values for the inhibition at 0.01 µM in experiment [1] and in experiment [2] were 49% and 46%, respectively.

Take `CC(C(=O)O)c1ccc(OS(C)(=O)=O)cc1` (stereo unspecified): the inhibition at 0.01 µM in experiment [1] worked out at 5%. As for `CC(C(=O)O)c1ccc(N2Cc3ccccc3C2=O)cc1` (stereo unspecified) [INDOPROFEN], the Inhibition in experiment [4] was determined as 40%. In experiment [1], the inhibition at 0.01 µM was found to be 50%. In the case of `CC(C)S(=O)(=O)NC(=O)[C@H](C)c1ccc(OS(=O)(=O)C(F)(F)F)cc1`, the values for the inhibition at 0.01 µM in experiment [1] and in experiment [2] were 60% and 15%, respectively.

`CC(C(=O)O)c1ccc(CC2CCCC2)cc1` (stereo unspecified): the figures for the inhibition at 0.01 µM in experiment [1] and in experiment [2] were 10% and 40%, respectively. `C[C@@H](C(=O)Nc1nc(C(F)(F)F)cs1)c1ccc(OS(=O)(=O)C(F)(F)F)cc1`: the inhibition at 0.01 µM in experiment [1] is 64%; in experiment [2], 60%. For `CC(C(=O)O)c1ccc(OS(=O)(=O)C(F)(F)F)cc1` (stereo unspecified), in that order: 57% and 57%. With `CC(C(=O)O)c1cccc(S(=O)(=O)c2ccccc2)c1` (stereo unspecified), in experiment [1], the inhibition at 0.01 µM was found to be 9%. For the molecule `CC(O)c1cccc(C(C)C(=O)O)c1` (stereo unspecified), the inhibition at 0.01 µM in experiment [1] amounted to 43%; in experiment [2], 40%. For `CCc1ccccc1S(=O)(=O)Nc1ccc(C(C)C(=O)O)cc1` (stereo unspecified), in that order: 47% and 80%.

For `C=C(c1ccccc1)c1cccc(C(C)C(=O)O)c1` (stereo unspecified), the inhibition at 0.01 µM in experiment [1] was determined as 47%; in experiment [2] it was 2%. Take `CC(C(=O)O)c1ccc(NS(=O)(=O)c2ccccc2)cc1` (stereo unspecified): the inhibition at 0.01 µM in experiment [1] was 45%; in experiment [2], 14%. Turning to `CNC(=O)[C@H](C)c1ccc(OS(=O)(=O)C(F)(F)F)cc1`, the inhibition at 0.01 µM in experiment [1] was determined as 22%.
